Measured values from different studies.
Protocols differ between the studies behind these lines.
Read-out: cell growth or viability

| Structure (SMILES) | cell line | method | time | IC50 [µM] |
| --- | --- | --- | --- | --- |
| COc1ccccc1C(=O)c1cc2c(-c3ccccc3)c(O)ccc2o1 | L1210 | – | 48 h | > 50 |
| CCN(CC)CCCC(C)Nc1ccnc2cc(Cl)ccc12 (stereo not drawn) | GISTT1 | resazurin | 72 h | > 1 |
| C=CC(=O)Nc1cc(Nc2nc(N3CCOCC3)c3sccc3n2)c(OC)cc1N(C)CCN(C)C | NCI-H460 | MTT | – | > 50 |
| C=C[C@H]1C[N@@]2CC[C@H]1C[C@@H]2[C@@H](O)c1ccnc2ccc(OC)cc12 | MDCK-II | MTT | 48 h | 267 |
| C=C(C)C(=O)Nc1ccc(-c2c(-c3ccc(Oc4nccc(C)n4)c(F)c3)c3c(N)ncnc3n2C)cc1 | MDA-MB-453 | ATP luminescence | 96 h | > 10 |
| CCOC(=O)c1ccc2c(c1)C(=O)CCc1ccccc1C(=O)N2 | L6 | – | – | 15 |
| O=C(c1ccccc1)c1cc2c(-c3ccccc3)c(O)ccc2o1 | L1210 | – | 48 h | 37 |
| NC(=O)c1ccc2c(c1)C(=O)CCc1ccccc1C(=O)N2 | L6 | – | – | > 340 |
| COc1cc([C@@H]2c3cc4c(cc3[C@@H](O[C@@H]3O[C@@H]5CO[C@@H](C)O[C@H]5[C@H](O)[C@H]3O)[C@H]3COC(=O)[C@H]23)OCO4)cc(OC)c1O | GISTT1 | resazurin | 72 h | > 1 |
| COc1cc(OC)cc(C(=O)c2cc3c(-c4ccccc4)c(O)ccc3o2)c1 | L1210 | – | 48 h | 19 |
| O=c1[nH]cc(F)c(=O)[nH]1 | L1210 | – | 48 h | 0.49 |
| C[C@@H]1O[C@@H](O[C@H]2C[C@@H](O)[C@]3(CO)[C@H]4[C@H](O)C[C@]5(C)[C@@H](C6=CC(=O)OC6)CC[C@]5(O)[C@@H]4CC[C@]3(O)C2)[C@H](O)[C@H](O)[C@H]1O | GISTT1 | resazurin | 72 h | 0.21 |
| CC(C)[C@H](N)c1nc2cc(N3CCNCC3)sc2c(=O)[nH]1 | COLO 205 | MTT | – | > 10 |
| Nc1nc(Cl)nc2c1ncn2[C@@H]1O[C@H](CO)[C@@H](O)[C@@H]1F | GISTT1 | resazurin | 72 h | > 1 |
| CC(C)=CCC/C(C)=C/COc1ccc2ccc(=O)oc2c1 | COLO 205 | MTT | 72 h | 63.1 |
| COc1cccc(C(=O)c2cc3c(-c4ccccc4)c(O)ccc3o2)c1 | L1210 | – | 48 h | 38 |
| CC(C)[C@H](N)c1nc2cc(-c3ccnnc3)sc2c(=O)[nH]1 | COLO 205 | MTT | – | 5.97 |
| COc1cccc2c1C(=O)c1c(O)c3c(c(O)c1C2=O)C[C@@](O)(C(=O)CO)C[C@@H]3O[C@H]1C[C@H](N)[C@H](O)[C@H](C)O1 | GISTT1 | resazurin | 72 h | 0.31 |
| COc1cccc(C(=O)c2cc3c(-c4ccccc4)c(OC)ccc3o2)c1 | L1210 | – | 48 h | 10 |
| O=C1Nc2ccccc2C(=NO)CCc2ccccc21 | L6 | – | – | > 380 |

| Structure (SMILES) | cell line | method | time | IC50 [µM] |
| --- | --- | --- | --- | --- |
| COc1cc2ccc(=O)oc2cc1OC | COLO 205 | MTT | 72 h | > 100 |
| Nc1nc(F)nc2c1ncn2[C@@H]1O[C@H](COP(=O)(O)O)[C@@H](O)[C@@H]1O | GISTT1 | – | 72 h | 0.53 |
| CC[C@@H](C)[C@H](N)C(=O)N1Cc2ccccc2C1 | RS4-11 | ATP luminescence | 24 h | 71.1 |
| O=C(O)c1ccc2c(c1)C(=O)CCc1ccccc1C(=O)N2 | L6 | – | – | 220 |
| O=c1c(O)c(-c2cc(O)c(O)c(O)c2)oc2cc(O)cc(O)c12 | SCaBER | ATP luminescence | 72 h | 30.3 |
| CC(C)n1c(/C=C/C(O)CC(O)CC(=O)O)c(-c2ccc(F)cc2)c2ccccc21 (stereo not drawn) | L1210 | MTS | 96 h | 2.3 |
| CCC(=O)Nc1cc(Nc2nc(N3CCc4sccc4C3)c3cccnc3n2)c(OC)cc1N1CCOCC1 | NCI-H460 | MTT | – | > 50 |
| O=c1c(O[C@@H]2O[C@H](CO)[C@@H](O)[C@H](O)[C@H]2O)c(-c2ccc(O)c(O)c2)oc2cc(O)cc(O)c12 | SCaBER | ATP luminescence | 72 h | 8.66 |
| O=C1Nc2ccccc2C(=O)CCc2ccc(F)cc21 | L6 | – | – | 110 |
| CCC1=C[C@@H]2CN(C1)Cc1c([nH]c3ccccc13)[C@@](C(=O)OC)(c1cc3c(cc1OC)N(C)[C@H]1[C@@](O)(C(=O)OC)[C@H](OC(C)=O)[C@]4(CC)C=CCN5CC[C@]31[C@@H]54)C2 | GISTT1 | resazurin | 72 h | 0.23 |
| CCC(=O)Nc1cc(Nc2nc(N3CCc4sccc4C3)c3cccnc3n2)c(OC)cc1N1CCN(CCO)CC1 | NCI-H460 | MTT | – | > 50 |
| O=C1Nc2ccc(OC(F)(F)F)cc2C(=O)CCc2ccccc21 | L6 | – | – | 44 |
| CC(=O)[C@]1(O)Cc2c(O)c3c(c(O)c2[C@@H](O[C@H]2C[C@H](N)[C@H](O)[C@H](C)O2)C1)C(=O)c1ccccc1C3=O | GISTT1 | – | 72 h | 0.09 |
| COc1cc(Nc2nccc(-c3cnn4nc(OC)ccc34)n2)cc(C(F)(F)F)c1 | NCI-H1838 | ATP luminescence | – | > 3 |
| CCN1CCN(c2ccc(Nc3cc(N(C)C(=O)Nc4c(Cl)c(OC)cc(OC)c4Cl)ncn3)cc2)CC1 | MDA-MB-453 | ATP luminescence | 96 h | > 1 |
| CO/N=C1\CCc2ccccc2C(=O)Nc2ccccc21 | L6 | – | – | 250 |
| O=[N+]([O-])c1ccc(Cn2cc(Cn3c4ccccc4c4nc5ccccc5nc43)nn2)cc1 | INS1 | MTT | 24 h | > 100 |
| O=C1CCc2ncccc2C(=O)Nc2ccccc21 | L6 | – | – | 160 |
| CC(C)[C@H](N)C(=O)N1CCC[C@H]1B(O)O | RS4-11 | ATP luminescence | 24 h | 0.147 |
